# Experimental data taken from article PMC2233905 (The Journal of General Physiology, 2004).
# Key:
# [1] = molecular target: T1, hEag1 channels (Homo sapiens, UniProt O95259); experiment: hEag1 channels expressed in Xenopus oocytes; type: cell-based
# T1 sequence (O95259 1-989): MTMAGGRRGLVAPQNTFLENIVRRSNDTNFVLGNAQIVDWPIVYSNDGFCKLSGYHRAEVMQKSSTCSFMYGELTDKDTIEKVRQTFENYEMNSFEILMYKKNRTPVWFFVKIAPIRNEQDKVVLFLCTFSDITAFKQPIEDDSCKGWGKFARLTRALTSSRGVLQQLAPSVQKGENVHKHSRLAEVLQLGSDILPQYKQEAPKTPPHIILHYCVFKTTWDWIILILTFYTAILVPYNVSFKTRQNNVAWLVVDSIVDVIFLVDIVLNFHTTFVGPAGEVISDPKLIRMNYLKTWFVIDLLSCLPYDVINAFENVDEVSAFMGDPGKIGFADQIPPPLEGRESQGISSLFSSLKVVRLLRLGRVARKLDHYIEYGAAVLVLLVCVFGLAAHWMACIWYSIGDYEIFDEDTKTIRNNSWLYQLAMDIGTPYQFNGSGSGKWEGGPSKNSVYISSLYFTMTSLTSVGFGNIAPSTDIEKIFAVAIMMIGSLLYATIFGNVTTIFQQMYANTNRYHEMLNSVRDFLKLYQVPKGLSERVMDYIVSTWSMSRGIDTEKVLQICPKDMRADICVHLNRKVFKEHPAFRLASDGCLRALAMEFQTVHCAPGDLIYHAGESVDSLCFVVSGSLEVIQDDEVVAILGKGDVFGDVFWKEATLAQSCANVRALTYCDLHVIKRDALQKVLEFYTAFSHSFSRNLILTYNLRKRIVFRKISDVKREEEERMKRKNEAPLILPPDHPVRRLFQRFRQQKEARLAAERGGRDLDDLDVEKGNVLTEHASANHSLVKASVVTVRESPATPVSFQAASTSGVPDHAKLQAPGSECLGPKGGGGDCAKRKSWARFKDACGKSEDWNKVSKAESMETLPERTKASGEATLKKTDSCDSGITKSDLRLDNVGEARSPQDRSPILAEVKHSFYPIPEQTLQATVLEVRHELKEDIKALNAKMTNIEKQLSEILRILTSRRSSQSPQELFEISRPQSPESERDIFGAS
# [2] = molecular target: T1, hEag1 channels; experiment: Whole-cell patch-clamp of hEag1 currents in stably transfected HEK-293 cells; type: cell-based
# [3] = test system: Eag-like channels 2 (hELK2); conditions: ref Becchetti et al., 2002; cited from earlier work
# [4] = test system: cardiac IsK currents; conditions: concentrations up to 10 μM; ref Suessbrich et al., 1996; cited from earlier work
# [5] = molecular target: T1, hEag1 channels; experiment: Cell-attached patch recordings of hEag1 currents, drug in bath; type: cell-based; conditions: 140 mM external K+, 60 mV
# Outline: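 hEag1-expressing cells grown 24–72 h on poly-L-lysine-coated coverslips; cell-attached patches at room temperature. Bath held 140 mM K+; pipette held control external solution (160 NaCl, 2.5 KCl, 2 CaCl2, 1 MgCl2, 10 HEPES, pH 7.4) without glucose. 1-s steps to 60 mV from −70 mV were recorded before, during and after washout of bath-applied drug.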
# [6] = molecular target: T2, hEag2 channels (Homo sapiens, UniProt Q8NCM2); experiment: hEag2 channels expressed in Xenopus oocytes; type: cell-based
# T2 sequence (Q8NCM2 1-988): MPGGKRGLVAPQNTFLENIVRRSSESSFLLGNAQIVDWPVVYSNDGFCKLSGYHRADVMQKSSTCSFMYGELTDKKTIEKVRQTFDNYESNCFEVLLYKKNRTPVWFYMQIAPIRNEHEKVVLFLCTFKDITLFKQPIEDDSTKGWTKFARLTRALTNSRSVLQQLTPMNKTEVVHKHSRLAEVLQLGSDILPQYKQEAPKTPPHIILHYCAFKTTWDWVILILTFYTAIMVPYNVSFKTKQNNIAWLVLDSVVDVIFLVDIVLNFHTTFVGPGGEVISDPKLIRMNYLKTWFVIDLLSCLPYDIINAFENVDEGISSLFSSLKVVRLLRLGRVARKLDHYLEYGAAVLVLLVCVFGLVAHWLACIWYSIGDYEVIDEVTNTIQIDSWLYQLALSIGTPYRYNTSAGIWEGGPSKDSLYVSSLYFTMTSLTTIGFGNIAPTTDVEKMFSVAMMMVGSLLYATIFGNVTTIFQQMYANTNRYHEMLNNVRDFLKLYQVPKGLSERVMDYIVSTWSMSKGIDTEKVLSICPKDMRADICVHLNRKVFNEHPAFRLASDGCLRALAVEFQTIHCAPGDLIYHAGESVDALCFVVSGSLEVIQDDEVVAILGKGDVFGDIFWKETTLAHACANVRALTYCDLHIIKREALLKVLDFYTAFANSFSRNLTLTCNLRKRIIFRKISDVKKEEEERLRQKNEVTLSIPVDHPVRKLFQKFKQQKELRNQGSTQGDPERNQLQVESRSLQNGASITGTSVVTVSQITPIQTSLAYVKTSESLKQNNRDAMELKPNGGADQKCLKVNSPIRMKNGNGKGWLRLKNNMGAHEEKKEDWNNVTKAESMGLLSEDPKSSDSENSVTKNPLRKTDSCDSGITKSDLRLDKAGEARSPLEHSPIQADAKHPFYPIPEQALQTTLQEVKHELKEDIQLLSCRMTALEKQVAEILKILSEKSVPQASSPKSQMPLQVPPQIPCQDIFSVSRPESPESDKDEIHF
# [7] = 10 μM imipramine or 1 μM astemizole
# [8] = 200 μM internal TEA, 80 mV, 10 μM imipramine or 1 μM astemizole
# [9] = control, 80 mV, 10 μM imipramine or 1 μM astemizole
# [10] = nonsaturating concentrations, 80 mV
smiles,measurement,setting,value
COc1ccc(CCN2CCC(Nc3nc4ccccc4n3Cc3ccc(F)cc3)CC2)cc1 [astemizole],IC50,[1],~1500 nM
same,Kd,[2],109 nM
same,voltage dependence of block,[2],insensitive to membrane potential
same,current blocked,"[2]; 100 nM astemizole in the presence of 5 μM imipramine, 60 mV",38 ± 5%
same,current blocked,"[2]; 100 nM astemizole, control external solution, 60 mV",66 ± 3%
same,k of exponential fit to τclose(V) (tail current deactivation),[2]; [7],−0.025
same,τ(0) of exponential fit to τclose(V) (tail current deactivation),[2]; [7],10.75 ms
same,τ∞ of exponential fit to τclose(V) (tail current deactivation),[2]; [7],0.75 ms
same,effect on whole-cell current when added to the intracellular solution,[2]; 25 μM in intracellular pH 6.4 solution (unpublished data),substantial block
same,reduction of potency in the presence of internal TEA,[2]; 200 μM internal TEA,~50%
same,current blocked,[2]; [8],42 ± 12%
same,τblock,[2]; [8],1084 ± 158 ms
same,effect of external TEA on the block,[2]; 7 mM external TEA,did not affect
same,IC50,"[2]; IC50(V), voltage-independent line through IC50 data, test potentials 20–120 mV",120 nM
same,IC50,"[2]; IC50, whole-cell, pHext//pHint 6.4//7.35",419 ± 68 nM
same,IC50,"[2]; IC50, whole-cell, pHext//pHint 7.4//6.4",54 ± 12 nM
same,IC50,"[2]; IC50, whole-cell, pHext//pHint 7.4//8.4",556 ± 69 nM
same,IC50,"[2]; IC50, whole-cell, pHext//pHint 8.4//7.35",37 ± 7 nM
same,current blocked,[2]; [9],87 ± 3%
same,τblock,[2]; [9],317 ± 73 ms
same,slope of logIC50 versus difference between pHext and pHint,[2]; linear fit,−0.53
same,slope of linear fit of τblock^−1 versus concentration,[2]; [10],4 s^−1μM^−1
same,y intercept of linear fit of τblock^−1 versus concentration,[2]; [10],0.4 µM
same,time constant of block washout,"[2]; pHext 7.4, pHint 6.4",235 s
same,time course of block onset,"[2]; pHext 7.4, pHint 6.4, 250 nM astemizole",60 s
same,time constant of block washout,"[2]; pHext 7.4, pHint 8.4",25 s
same,time course of block onset,"[2]; pHext 7.4, pHint 8.4, 5 μM astemizole",20 s
same,Hill coefficient of dose–response plot,"[2]; whole-cell, 80 mV",1.32
same,Hill coefficient of fit to τblock versus concentration,"[2]; whole-cell, 80 mV",1.32
same,time constant of current decay (τblock) at the IC50 concentration,"[2]; whole-cell, 80 mV",~500 ms
same,"τblock, maximum of Hill fit","[2]; whole-cell, 80 mV",1.33 s
same,"τblock, minimum of Hill fit","[2]; whole-cell, 80 mV",0.024 s
same,sensitivity to astemizole,[3],not sensitive
same,effect on current,[4],no significant effects
same,block of channels in cell-attached patches by bath application,[5],blocked
same,IC50,[6],~1500 nM
